# M5 antag – antagonists of human muscarinic M5 receptor (CHRM5); inhibition, % at 3 µM; CHO-hM5 cells, Fluo-8 calcium fluorescence, ACh EC80; actives 0.59% (n = 360,000); P08912;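 active = inhibition above a per-plate cutoff, the mean of that plate's test compounds plus 3 SD, cut at about 27% in these data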
# Target sequence (P08912 whole entry, looked up): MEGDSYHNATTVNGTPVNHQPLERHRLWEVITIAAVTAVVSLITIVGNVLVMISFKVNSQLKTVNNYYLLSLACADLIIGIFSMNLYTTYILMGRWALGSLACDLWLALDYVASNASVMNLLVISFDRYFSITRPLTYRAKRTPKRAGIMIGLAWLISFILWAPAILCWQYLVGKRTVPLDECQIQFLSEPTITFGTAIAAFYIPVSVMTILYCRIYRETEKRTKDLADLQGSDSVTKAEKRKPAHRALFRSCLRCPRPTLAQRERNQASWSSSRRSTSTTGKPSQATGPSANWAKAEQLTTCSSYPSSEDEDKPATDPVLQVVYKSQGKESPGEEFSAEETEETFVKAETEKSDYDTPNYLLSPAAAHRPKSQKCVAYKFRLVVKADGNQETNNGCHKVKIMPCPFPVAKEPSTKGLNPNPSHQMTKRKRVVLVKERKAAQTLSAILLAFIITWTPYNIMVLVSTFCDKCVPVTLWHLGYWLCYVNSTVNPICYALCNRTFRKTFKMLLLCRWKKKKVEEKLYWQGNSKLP
# CHRM5 PAM – CHRM5 positive allosteric modulation | AID 624038 | P08912 | actives 0.3% (n = 360,000) | activation, % at 3 µM | CHO-K1 hM5, Fluo-8 calcium, ACh EC20 PAM; 0% = ACh EC20, 100% = ACh EC100;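 active = activation above the run cutoff, the mean activation of all test compounds plus 3 SD, cut at about 18% in these data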
#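 system = human M5 receptor in CHO-K1 cells | compound = one concentration, 3 µM final (nominal) | schedule = Post-acetylcholine fluorescence recording 140 s | signal = Fluo-8 calcium dye fluorescence, kinetic read | benchmarks = low control EC20 acetylcholine (0%), high control EC100 acetylcholine (100%) | repeats = singlicate, one well per test compound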
# CHRM4 agonist – CHRM4 agonism in calcium assay. P08173. CHO-K1 hM4/Gqi5, Fluo-8 calcium fluorescence; vehicle 0%, full acetylcholine response 100%. activation, % at 3 µM. actives 0.14% (n = 360,000). AID 624127;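 active = activation above the run mean over all test wells plus 3 SD, cut at about 32% in these data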;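 note: peak over basal fluorescence ratio per well then scaled between controls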
# CHRM4 antagonist – antagonists of human muscarinic M4 receptor (CHRM4) | P08173 | actives 0.73% (n = 360,000) | inhibition, % at 3 µM | AID 624125 | CHO-hM4 cells, ACh EC80, Fluo-8 calcium fluorescence;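 active = inhibition above its plate's cutoff, the mean inhibition of sample wells plus 3 SD, cut at about 27% in these data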
# M4 PAM – potentiates acetylcholine response at human M4 receptor | CHO-K1 hM4/Gqi5, Fluo-8 calcium fluorescence, ACh EC20; 0% = ACh EC20, 100% = maximal ACh | activation, % at 3 µM | actives 0.4% (n = 360,000);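 active = activation above its plate's cutoff, the mean activation of sample wells plus 3 SD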
# M5 ag – CHRM5 agonism in calcium assay | CHO-K1 hM5 cells, Fluo-8 calcium fluorescence; 0% DMSO wells, 100% maximal acetylcholine response | actives 0.19% (n = 360,000) | activation, % at 3 µM;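 active = activation above the run's mean over test compounds plus 3 SD, cut at about 23% in these data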;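 note: signal is peak over basal fluorescence ratio across the kinetic read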
# A number is an active result; - = inactive; ! = a repeat was not active. Only some compounds are listed: those with a hit (about 1.9% of all), similar ones and a draw of the others.
SMILES,M5 antag,CHRM5 PAM,CHRM4 agonist,CHRM4 antagonist,M4 PAM,M5 ag
Clc1ccc(-c2nnc3c4ccccc4nc(N4CCOCC4)n23)cc1Cl,-,-,-,-,-,-
CCN(CC)CCN1c2ccccc2Sc2ccccc21,99,-,-,89,-,-
Cc1cc(SCC(=O)NCC2CCCO2)nc2ccccc12 (stereo unspecified),-,-,-,-,-,23.3
COc1ccc(OC)c(/C=N/NC(=O)C(=O)N2CCCC2)c1,-,-,-,-,22,-
NCC1CCC(C(=O)Oc2ccc(CCC(=O)O)cc2)CC1 (stereo unspecified),-,-,-,-,-,23.7
CC(Sc1ccc(S(=O)(=O)N2CCOCC2)cc1[N+](=O)[O-])C(=O)O (stereo unspecified),-,-,-,-,23,-
O=C(CCc1nnc2n(CCc3ccccc3)c(=O)c3ccccc3n12)NCCCN1CCCCC1,-,-,-,37,-,-
COc1ccc(CNC(=O)c2sc(=O)n(Cc3ccccc3OC)c2C)cc1,-,-,-,-,-,-
O=C(CSc1n[nH]c(=O)n1Cc1ccccc1)Nc1ccc(N2CCOCC2)cc1,-,-,-,-,-,-
CCC(c1nnnn1C(C)(C)C)N1CCN(C/C=C/c2ccccc2)CC1 (stereo unspecified),-,-,-,-,-,-
CC(=O)Cn1c(CN2CCN(C(=O)c3ccco3)CC2)nc2c1c(=O)n(C)c(=O)n2C,-,-,-,-,-,-
Cc1ccc(C2N(C)c3ccccc3-c3nc4ccccc4n32)o1 (stereo unspecified),-,-,-,-,-,-
Cc1ccc(CNC(=O)CSc2nnc(CNC(=O)c3ccccc3)o2)cc1,-,-,-,-,22.9,-
Cc1c(NC(=O)c2cccs2)cccc1-c1nc2ccccc2s1,-,-,-,30.9,-,-
N#Cc1cccc(C(=O)Nc2cc(S(=O)(=O)N3CCOCC3)ccc2N2CCCC2)c1,-,-,-,-,-,-
O=C(N/N=C/c1ccc(F)cc1)c1ccc(OCc2ccccc2)cc1,-,-,-,-,-,-
CCOC(=O)C1CCN(c2cc3c(cc2NC(=O)c2ccccc2Cl)n(C)c(=O)n3C)CC1,-,-,-,-,-,-
CCOC(=O)c1oc2c(CN3CCN(C)CC3)c(O)c(CC)cc2c(=O)c1-c1nc2ccccc2s1,-,-,-,-,-,-
CC(C)c1ccc(CC(=O)N2CCC2(C)C(=O)Nc2ccc3c(c2)OCO3)cc1 (stereo unspecified),-,-,-,-,-,-
O=C(O)CC(Cc1ccc(Cl)cc1)C(=O)Nc1cc(Cl)ccc1Cl (stereo unspecified),-,-,-,-,-,-
COc1cccc(CNc2ccc(F)c([N+](=O)[O-])c2)c1O,-,-,-,68,-,-
CCCCNC(=O)C1c2ccccc2OCC(=O)N1Cc1ccccc1 (stereo unspecified),-,-,-,-,23,-
COc1cccc(CNc2nc(NCC3CC3)nc3ccsc23)c1,30.6,-,-,-,-,-
CC(C)(C)n1nnnc1C(c1cccc(C#N)c1)N1CCCCCC1 (stereo unspecified),-,26.1,-,-,-,-
Cc1ncc(C[n+]2csc(C)c2C)c(N)n1,-,21.9,-,-,-,-
SMILES,M5 antag,CHRM5 PAM,CHRM4 agonist,CHRM4 antagonist,M4 PAM,M5 ag
CC(=O)c1ccc(N(CC(=O)NCc2ccc3c(c2)OCO3)C(=O)c2csnn2)cc1,-,-,-,-,-,-
CON(C)C(=O)CCN(Cc1ccccc1)C(=O)OC(C)(C)C,-,18.6,-,-,-,-
O=C(OCc1nc2ccsc2c(=O)[nH]1)c1ccc(Cl)s1,-,-,-,-,-,-
COc1ccc(-c2cc(C(=O)N3CCN(c4ccccc4F)CC3)c3ccccc3n2)c(OC)c1,36,-,-,-,-,-
OC(COC(c1ccccc1)c1ccccc1)CN1CCCCC1 (stereo unspecified),-,-,-,-,-,-
O=[N+]([O-])c1ccc(Oc2ccc(Oc3ccc(C(F)(F)F)cn3)cc2)nc1,-,-,-,-,-,-
CCN(CC)CCNC(=O)c1ccc2c(=O)n(C3CCCC3)c(=S)[nH]c2c1,-,-,-,27,-,-
Fc1cccc(Cc2noc(CN3CCCN(C4Cc5ccccc5C4)CC3)n2)c1,-,-,-,54,-,-
COc1cccc(N=Nc2ccc(O)c3ncccc23)c1,28,-,-,34,-,54
Cc1ccccc1OCCC(=O)Nc1cc(S(=O)(=O)N2CCCCC2)ccc1N1CCN(C)CC1,-,-,56,-,-,-
CCN(CC)CCNC(=O)c1ccc(NC(C)=O)cc1,-,-,-,-,-,-
CCCCC(=O)N1CCN(c2nc3ccc(Br)cc3s2)CC1,-,-,-,-,19,-
CC(=O)Nc1ccc(S(=O)(=O)NC2=C(N3CCN(Cc4ccccc4)CC3)C(=O)c3ccccc3C2=O)cc1,-,-,-,31.1!,-,-
CCn1c(C)c(C)c2cc(C(=O)NCCc3ccco3)ccc21,-,-,-,-,18,-
COc1ccc2c3c(cccc13)C(=O)CC2,29.3,-,78.5,-,-,33.8
C[C@@H](c1ccccc1)N1C[C@H](COCc2ccccc2)Oc2cc(N3CC[C@@H](O)C3)ccc2S1(=O)=O,-,-,-,-,-,-
Cc1ccc(N2CC(O)(c3cccs3)[N+]3=C2CCCC3)cc1 (stereo unspecified),42.4,-,-,40.4,-,-
O=C(/C=C\c1cn(-c2ccccc2)nc1-c1ccc2c(c1)OCCO2)N1CCOCC1,-,-,-,-,-,-
Cc1ccc(NC(=S)N(CCCN2CCOCC2)Cc2cccs2)c(C)c1,-,-,-,-,-,-
c1ccc2c(c1)COc1c3cc4c(cc3nn1-2)OCO4,-,-,-,-,20,-
Cn1nc(C(C)(C)C)cc1C(=O)N1CCCC(c2cc(C(=O)Nc3ccccc3Cl)no2)C1 (stereo unspecified),-,-,-,-,-,-
C[C@@H]1CN([C@@H](C)CO)C(=O)CCCn2nncc2CO[C@H]1CN(C)C(=O)Nc1ccc2c(c1)OCO2,-,-,-,-,-,-
CCCCCCCC[n+]1cccc(C(=O)N(CC)CC)c1,-,-,-,-,-,-
CON(C)C(=O)CC(CN(Cc1ccccc1)C(=O)OC(C)(C)C)c1ccc(Cl)cc1 (stereo unspecified),-,-,-,-,-,-
CNC(=O)N1c2ccccc2CCc2ccccc21,-,-,-,-,-,-
C(=C\c1ccccc1)/CN1CCN(C(c2nnnn2C2CCCCC2)C2CC2)CC1 (stereo unspecified),-,-,-,-,-,-
CC(C)NC(=O)c1ccc2c(=O)n(C3CCCC3)c(=S)[nH]c2c1,-,-,-,-,-,-
